Rows were chosen to be rich in hits. Some 12% of all compounds tested hit in one or more screens of this group.
Arbovirus inh: arbovirus infection inhibition; arbovirus infection cell-based antiviral screen; inhibition, % at 10 µM; AID 1251; 200,000 tested, 0.37% active; in the data active = inhibition above about 30%
L major viab: inhibitors of Leishmania major promastigote growth. Leishmania major promastigotes, resazurin fluorescence viability. inhibition, % at 10 µM. 200,000 tested, 9% active;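 note: promastigotes grown with compound for 44 hours at 28 °C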
PKD1 inh: blocks activity of human protein kinase D1; 200,000 tested, 0.056% active; AID 797; Q15139; PKD1 kinase fluorescence polarization assay; inhibition, % (no concentration beside the values)
CHOP inh: inhibitors of CHOP induction in ER stress response; inhibition, % at 10 µM; CHO-K1 CHOP-promoter luciferase, tunicamycin-induced, 15-18 h; 220,000 tested, 3.8% active;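 active = compounds that reduced the stress-induced luciferase reporter signal by more than about 70% of percent inhibition, limit read from the data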
Rad51 HR inh: Rad51 (human) homologous recombination inhibition | Q06609 | 200,000 tested, 0.085% active | inhibition, % at 10 µM | hRad51 DNA strand exchange, fluorescence dequenching;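 active = inhibition above 40% at the single screening dose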
Target sequence (Q06609 whole entry, looked up): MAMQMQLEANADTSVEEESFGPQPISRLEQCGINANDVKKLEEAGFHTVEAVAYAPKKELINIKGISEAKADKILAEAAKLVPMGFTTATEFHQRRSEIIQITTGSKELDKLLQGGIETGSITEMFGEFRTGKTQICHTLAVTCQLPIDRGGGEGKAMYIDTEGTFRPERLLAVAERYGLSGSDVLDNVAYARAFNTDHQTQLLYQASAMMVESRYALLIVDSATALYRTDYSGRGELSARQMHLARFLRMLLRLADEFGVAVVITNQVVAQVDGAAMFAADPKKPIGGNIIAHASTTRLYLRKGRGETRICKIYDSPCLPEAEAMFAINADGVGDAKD
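Read-out basis: percent inhibition relative to plate controls and blanks / Assay system: human Rad51 nucleoprotein filaments preassembled on unlabelled ssDNA / Timing: filaments 15 min 37 °C, then compound 30 min / Control set: per-plate controls and blanks / Technique: fluorescence dequenching at 485/520 nm / Compound: 10 µM final, single point / Also added: Fluorescein- and BHQ1-tagged 47-mer duplex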
Wee1 stabilizer: blocks degradation of human Wee1 kinase. P30291. HeLa Luc-Wee1K328M stability, luciferase luminescence; 100% = proteasome inhibitor MG132 effect. reporter increase, % at 5 µM. 220,000 tested, 1.2% active. AID 1321;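 active = activation above the mean of all tested compounds plus 3 SD, set per screening run, cut at about 8.8% in these data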;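 note: cells exposed to compound for 20 h before luminescence read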
Each line names hits and unclear results; the compound was inactive in the other large screens. Cut-off read from the data, not from the text of the source, unless noted: active = inhibition above about 50%; inactive = the rest.

COc1ccc(N2C(=O)C(Cl)=C(Oc3cccc(OC)c3)C2=O)cc1	CHOP inh 106
CCc1cccc(CC)c1NC(=O)COC(=O)CC1c2ccccc2CCN1S(=O)(=O)c1ccc(F)cc1 (stereo unspecified)	L major viab 98
Clc1ccccc1CN1CCC(Cc2ccccc2)CC1	none
c1ccc(-c2nc(NCCCn3ccnc3)c3oc4ccccc4c3n2)cc1	L major viab 100
COC(=O)CN1C(=S)N(c2ccc(OC)cc2)C(=O)/C1=C/c1ccc(N2CCOCC2)cc1	none
Cc1ccc(CNC(=O)C2(NC(=O)Nc3ccc(C)cc3)CCCCC2)cc1	CHOP inh 79.5
O=C(CCN1C(=O)c2ccccc2C1=O)C1=NN[C@@H]2C(=O)N(c3ccc4c(c3)OCO4)C(=O)[C@H]12	none (no result: Arbovirus inh, L major viab, PKD1 inh)
CCOc1ccc(CN(C)CC(=O)Nc2ccc3c(c2)CCC3)cc1OC	none
Cc1cccc(Oc2ncnc(N)c2[N+](=O)[O-])c1C	none
CC(C)c1cc(NC(=O)c2ccccc2)cc(C(C)C)c1O	none
Cc1ccc(NC(=O)C2CCN(S(=O)(=O)c3c(C)n[nH]c3C)CC2)nc1	Wee1 stabilizer 10
COc1ccc(NC(C)=O)cc1NC(=O)c1ccc(C#N)cc1	none
Cc1cccc(C)c1NC(=O)COC(=O)c1ccc([N+](=O)[O-])o1	none
Cc1nnc(NC(=O)CSc2nnc(Cc3cccn3C)n2CCc2ccccc2)s1	none
CCc1cc(C(=O)O)c(NC(=O)C(c2ccccc2)c2ccccc2)s1	Arbovirus inh 35
COc1cc2c(cc1OC)CN(CC(=O)Nc1cccc(C)c1)CC2	none
CCC(C(=O)OC)n1c(-c2ccccc2)nc2ccccc2c1=O (stereo unspecified)	CHOP inh 71
OCCC1CN(Cc2nc(-c3ccccc3)cs2)CCN1Cc1ccc(F)cc1 (stereo unspecified)	L major viab 78.9
CCN(CC)CCNCc1cc(Cl)ccc1OCc1ccccc1F	L major viab 99
COc1ccc(N(CCC#N)C(=O)/C(C#N)=C\c2cccs2)cc1	none (no result: Arbovirus inh, L major viab, PKD1 inh)
CCOC(=O)C1(CCCc2ccccc2)CCN(CC(O)CO)CC1 (stereo unspecified)	none
Cc1ccc2nc(-c3ccc(NS(C)(=O)=O)cc3)cc(-c3ccccc3)c2c1	CHOP inh 78.4
CCOC(=O)c1cc(=O)c2ccc(OCC(=O)Nc3ccc(F)cc3)cc2o1	none (no result: Arbovirus inh, L major viab, PKD1 inh)
COCCN1C=C(C(=O)OC)C(c2ccc3c(c2)OCO3)C(C(=O)OC)=C1	none
CCC(=O)NC(=S)Nc1ccc(NC(=O)COc2ccc(Cl)cc2Cl)cc1	CHOP inh 89.5
COc1ccc(C(CC(=O)c2ccc(O)cc2)S(=O)(=O)c2ccc(C)cc2)cc1 (stereo unspecified)	L major viab 91
Nc1cc(F)ccc1N1CCCCCC1	none
COc1ccc(NC(=O)CSc2nnc(Cc3cccs3)n2-c2ccc(C)cc2)cc1	L major viab 97.6
CCCCN(C(=O)NC(=O)Nc1ccc(C)cn1)S(C)(=O)=O	none
CCN(CC)CCNC(=O)c1ccc2c(=O)n(C3CCCC3)c(=S)[nH]c2c1	L major viab 85
CC(=O)Nc1ccccc1OCC(=O)NC(C)c1ccccc1 (stereo unspecified)	none
CC1CN(CCCSc2ccc(Cl)cc2)CC(C)O1 (stereo unspecified)	L major viab 85
CC(C)(C)N(Cc1ccccc1)C(=O)CSc1nnc(CNc2ccc(F)cc2)o1	L major viab 100
CCOc1ccc(Oc2c(/C=N/NC(N)=O)c(C)nn2-c2ccccc2)cc1	L major viab 98
O=C(COC(=O)Cn1cnc2ccccc21)Nc1cc2c(cc1Cl)C(=O)c1ccccc1C2=O	Wee1 stabilizer 11
CCCN(CCC)c1nc(N)nc(-c2cc(Cl)ccc2OC)n1	L major viab 58
COc1cc(OC)c(C(=O)NCCCn2ccnc2)cc1OC	none (no result: Rad51 HR inh)
Cc1ccc(NC(=O)CCN2CCN(C/C=C/c3ccccc3)CC2)cc1C	L major viab 87 (no result: Rad51 HR inh)
COc1ccc2oc(=Nc3ccccc3)c(-c3nc4ccccc4[nH]3)cc2c1	CHOP inh 86
O=C(N/N=C/c1sc(N2CCCCC2)nc1-c1cccs1)C1CC1	L major viab 69
COc1ccc(NC(=O)Oc2cc(C)ccc2C(C)C)cc1	none (no result: Arbovirus inh, L major viab, PKD1 inh)
CC1OC(OC2C(OC3C(O[C@H]4CC[C@]5(C)C6C=C[C@]78OC[C@@]9(CC[C@@H](C)[C@H](C)C97)[C@H](O)C[C@@]8(C)[C@]6(C)CC[C@H]5C4(C)C)OC(C)C(O)C3O)OC(CO)C(O)C2O)C(O)C(O)C1O (stereo partly specified)	CHOP inh 101 (no result: Arbovirus inh, L major viab, PKD1 inh, Rad51 HR inh, Wee1 stabilizer)
COc1ccc2nc(NC(=O)CCn3cccc3)sc2c1	L major viab 56
NC(=O)c1sc(-c2ccsc2)cc1NS(=O)(=O)c1ccc(C(F)(F)F)cc1	none (no result: Arbovirus inh, L major viab, PKD1 inh)
Clc1ccc(-c2nnc3n2-c2ccccc2SC3)cc1	none (no result: Arbovirus inh, L major viab, PKD1 inh)
COc1cccc(NC(=S)NCCC(c2ccccc2)c2ccccc2)c1	L major viab 100 (no result: Rad51 HR inh)
CC(=O)Nc1ccc(N=Nc2ccc(O)cc2)cc1	L major viab 52
Cn1c(=O)c2c(nc(SCCN3CCCCC3)n2Cc2ccccc2)n(C)c1=O	L major viab 90
CCS(=O)(=O)N1Cc2ccccc2CC1C(=O)Nc1nc2c(C)cccc2s1 (stereo unspecified)	L major viab 55.1
Cc1ccc2oc3nc(C)c(C(=O)Nc4cccc(C(F)(F)F)c4)cc3c(=O)c2c1	none
OCCC1CN(Cc2nc3ccccc3[nH]2)CCN1C1CCCC1 (stereo unspecified)	none
Cc1ccc(SCC(=O)NC(=O)NCCC(C)C)c(C)c1	CHOP inh 81
C=CCNC(=O)COC(=O)COc1ccc(Cl)cc1	none
CCOC(=O)Cn1nc2sc3ccccc3n2c(=O)c1=O	none (no result: Arbovirus inh, L major viab, PKD1 inh)
COc1cccc(CC(=O)n2nc(N)c3cc4ccc(OC)cc4nc32)c1	CHOP inh 95 (no result: Rad51 HR inh)
O=C(CN1CCN(c2ccccn2)CC1)N1c2ccccc2Sc2ccc(C(F)(F)F)cc21	L major viab 68
O=C(COC(=O)C1CC2C=CC1C2)Nc1cccc(S(=O)(=O)N2CCCCC2)c1 (stereo unspecified)	none
Cc1ccc(C(=O)c2ccc(C(F)(F)F)cc2)cc1	CHOP inh 93
NC(=O)c1sc2nnc(-c3ccccc3)c(-c3ccccc3)c2c1N	none (no result: Arbovirus inh, L major viab, PKD1 inh)
Cc1nnsc1Sc1ccccc1C(=O)O	none
Cc1ccc(CCNC(=O)CNC(=O)c2cccs2)cc1	none
CC1CC(C)CN(c2cc(N(C)CCO)c([N+](=O)[O-])c3nonc23)C1 (stereo unspecified)	none
COc1cccc(OCCn2ccnc2)c1	none (no result: Rad51 HR inh)
CCOC(=O)c1cccc(NC(=O)CSc2nnnn2C)c1	none

Source: PubChem BioAssay (several laboratories)
